Screening data (PubChem)
The list is not random: actives were taken first. Their share in the collection is about 3.7%.
DENV2 CPE rescue = inhibitors of DENV2 cytopathic effect; CPE inhibition, % at 9.99 µM; actives 1.7% (n = 350,000); AID 651640; DENV2-infected cells, cytopathic effect rescue, plate reader; in the data active = CPE inhibition above about 20%, passing the limit was not always enough; inconclusive = no clear call, values can overlap the other calls; tested in BHK-21 cells
E-selectin induc = induces E-selectin expression in human endothelial cells; P16581; HUVEC E-selectin immunofluorescence imaging; normalized: neutral wells 0, TNF-alpha wells 100; activation, % at 7.58 µM; actives 0.37% (n = 260,000); AID 686992;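 active = mean E-selectin-positive cell signal at least 10% of the positive control, reached in at least 60% of replicates, without over 20% cell loss; inconclusive = no rule given, readout overlaps actives, possibly toxicity-flagged; inactive = the rest, including those meeting only one limit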
Target sequence (P16581 whole entry, looked up): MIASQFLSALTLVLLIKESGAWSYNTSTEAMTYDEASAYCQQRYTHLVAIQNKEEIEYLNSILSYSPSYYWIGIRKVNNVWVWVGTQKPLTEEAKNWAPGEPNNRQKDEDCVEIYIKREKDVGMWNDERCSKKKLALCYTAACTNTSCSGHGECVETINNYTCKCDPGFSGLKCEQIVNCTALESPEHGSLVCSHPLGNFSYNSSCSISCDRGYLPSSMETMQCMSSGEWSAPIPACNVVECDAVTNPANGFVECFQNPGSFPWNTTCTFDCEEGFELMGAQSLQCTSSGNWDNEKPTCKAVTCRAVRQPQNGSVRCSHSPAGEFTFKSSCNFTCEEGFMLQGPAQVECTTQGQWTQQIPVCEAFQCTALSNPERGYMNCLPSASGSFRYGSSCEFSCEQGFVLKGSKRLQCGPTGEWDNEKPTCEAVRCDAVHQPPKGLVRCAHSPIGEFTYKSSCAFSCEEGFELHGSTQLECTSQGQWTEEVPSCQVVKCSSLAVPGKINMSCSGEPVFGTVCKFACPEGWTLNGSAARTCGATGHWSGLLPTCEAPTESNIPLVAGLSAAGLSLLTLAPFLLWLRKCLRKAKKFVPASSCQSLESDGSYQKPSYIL
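System: HUVEC, human umbilical vein endothelial cells; quantity: 3,000 cells/well; buffer or medium: EGM-2 medium, gelatin-coated wells; dosing: single-point compound dose; detection: immunofluorescence imaging; evaluation: % PE-positive cells; benchmarks: TNF-alpha, DMSO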
FGF22 binding = shifts melting point of recombinant human FGF22; Q9HCT0; recombinant FGF22 thermal shift, SYPRO orange fluorescence; percent of sucrose octasulfate shift, DMSO zero; activity (Tm shift, normalised), % at 9.99 µM; actives 1.5% (n = 340,000);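 active = mean Tm shift, scaled 0 neutral to 100 positive control, at about 1.3% or above, every replicate too, limit read from the data; inconclusive = no clear call, values can overlap the other calls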
F508del corr = correctors of CFTR F508del function in bronchial epithelial cells | CFBE cells, YFP halide quenching; stimulated with forskolin plus potentiator P3; % fluorescence drop versus neutral controls | activity (quench increase), % at 7.58 µM | actives 0.36% (n = 350,000) | AID 720511;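 active = mean added fluorescence quench of at least 8% versus neutral control, with both replicates also reaching 8%; inconclusive = only one of the mean or replicate conditions met; inactive = mean below 8% and not both replicates reaching 8%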;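 also: cells transiently co-express mutant CFTR-F508del with the halide-sensitive YFP; corrector assay measuring rescue of mutant channel to the surface after 24 h compound exposure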
ERAP1 HTS inh = blocks human ERAP1 aminopeptidase activity; Q9NZ08; recombinant ERAP1, Leu-AMC fluorescence, 60 min; inhibition, % at 10.7 µM; actives 0.15% (n = 340,000); AID 652197;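 active = mean replicate inhibition of at least 30%, or all replicates individually reaching that 30% level; inactive = mean below 30% and not every replicate reaching it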
Of the large screens only hits and unclear results are named; the others gave an inactive call; ! = not active in a repeat.

CC(=O)NC1=NC(=O)/C(=C/c2cn(C(C)=O)nc2-c2ccccc2)S1	FGF22 binding 44 (no result: DENV2 CPE rescue, E-selectin induc)
S=C(Nc1ccccc1)N1CCN(c2ccccc2)CC1	none (no result: FGF22 binding)
COc1ccc(CCNC(=O)c2cc(=O)[nH]c3ccccc23)cc1	none (no result: E-selectin induc)
CC(OC(=O)c1ccncc1)C(=O)Nc1cccc([N+](=O)[O-])c1 (stereo unspecified)	FGF22 binding 43
CCCCn1c2c(cc(C(=O)OC)c1=O)C(=O)CCC2	none
COC(=O)c1ccc(NC(=O)Cc2ccc(F)cc2)cc1	none
C[C@H](CO)N1C[C@H](C)[C@H](CN(C)C(=O)Nc2cccc(F)c2)OCc2cn(nn2)CCCC1=O	none
C[C@H]1CCCCO[C@H](CN(C)Cc2ccc3c(c2)OCO3)[C@@H](C)CN([C@@H](C)CO)C(=O)c2cc(NS(=O)(=O)c3cccs3)ccc2O1	DENV2 CPE rescue 41.0! (no result: ERAP1 HTS inh)
CN(C(=O)CCOc1ccccc1)c1c(N)n(Cc2ccccc2)c(=O)[nH]c1=O	none (no result: E-selectin induc)
COCC(=O)Nc1ccc2c(c1)[C@H]1C[C@H](CC(=O)NCc3ccccc3)O[C@H](CO)[C@H]1O2	none
OCC#CCSc1nnc(-c2cccc3ccccc23)o1	DENV2 CPE rescue 93
CO[C@H]1CN(C)C(=O)c2cc(NC(=O)Nc3c(C)noc3C)ccc2OC[C@@H](C)N(C)C[C@H]1C	none
CCOC(=O)c1c(NC(=O)COc2ccccc2F)sc2c1CC(C)(C)NC2(C)C	DENV2 CPE rescue inconclusive, FGF22 binding 18
Cc1ccc(S(=O)(=O)N[C@H]2CC[C@H](CC(=O)NCCN3CCCCC3)O[C@H]2CO)cc1	none
CCN1C(=O)C(CC(=O)Nc2ccccc2)N(Cc2ccccn2)C1=S (stereo unspecified)	none (no result: E-selectin induc)
O=C(CNC(=O)c1ccccc1F)OCc1nc2ccccc2s1	none
O=C(C1=C[C@@H](c2coc3ccccc3c2=O)C[C@@H](OCc2ccc(CO)cc2)O1)N1CCN(Cc2ccccc2)CC1	FGF22 binding 1.4 (no result: E-selectin induc)
Cc1noc(C)c1NC(=O)Nc1ccc2c(c1)C(=O)N([C@H](C)CO)C[C@@H](C)[C@H](CN(C)CC1CCCCC1)O2	none
CCc1nc2c(OCc3cccc(Cl)c3)cccn2c1N(C)C(=O)c1ccco1	DENV2 CPE rescue 22.7
CC(=O)n1nc(-c2ccccc2)cc1-c1ccccc1	none (no result: E-selectin induc, ERAP1 HTS inh)
COc1ccc(-c2nc3c4ccccc4ccn3c2Cc2ccc(C)cc2)cc1OC	none
Cc1ccc(S(=O)(=O)N(C)CC(=O)Oc2ccc(-c3nnco3)cc2)cc1	DENV2 CPE rescue 126 (no result: E-selectin induc)
COc1cccc2c1C(=O)C=C(C)C2=O	F508del corr 15.7 (no result: E-selectin induc)
CC(C)Oc1ccc(S(=O)(=O)N2CCOCC2)cc1NC(=O)Cc1ccsc1	DENV2 CPE rescue 42
C[C@H](CO)N1C[C@H](C)[C@@H](CN(C)C)Oc2cc(C#CC3CCCCC3)ccc2S1(=O)=O	none
Cn1cnc(S(=O)(=O)N2CCCCN3[C@@H](CO)[C@@H](c4ccc(C#CC5CC5)cc4)[C@@H]3C2)c1	none (no result: E-selectin induc)
COc1cc(Nc2ccn3nc(-c4ccc(F)cc4)cc3n2)cc(OC)c1OC	none
COCC(=O)Nc1ccc2c(c1)[C@@H]1C[C@@H](CC(=O)NCc3ccccc3F)O[C@@H](CO)[C@@H]1O2	none
CC(C)CCNC(=O)C(=O)NC1CCCC1	FGF22 binding 44.1 (no result: E-selectin induc)
C/C=C/c1cnc2c(c1)C(=O)N([C@@H](C)CO)C[C@H](C)[C@H](CN(C)C(=O)C1CC1)O2	none (no result: DENV2 CPE rescue, FGF22 binding, ERAP1 HTS inh)
O=C(NNC(=O)c1ccncc1)Nc1ccc(Cl)cc1	F508del corr 8.2
CC(C)(C)OC(=O)C[C@H]1C/C=C\C[C@H](CC(=O)N[C@H](CO)Cc2ccccc2)C(=O)N[C@H](C(C)(C)C)COC1=O	none
O=C(Nc1cc(S(=O)(=O)N2CCCCC2)ccc1O)c1ccccc1NS(=O)(=O)c1ccc(F)cc1	FGF22 binding 1.4!
N#Cc1ccc(-c2ccc(OCC(=O)NN=Cc3ccncc3)cc2)cc1	DENV2 CPE rescue 29.5 (no result: E-selectin induc, F508del corr)
C[C@H](CO)N1C[C@H](C)[C@@H](CN(C)C(=O)Nc2ccc(C(F)(F)F)cc2)OCCCC[C@H](C)Oc2ccc(NS(=O)(=O)c3ccccc3)cc2C1=O	DENV2 CPE rescue 41
Cc1ccc(S(=O)(=O)Nc2cccc3c2O[C@@H](CN(C)Cc2ccc(C(F)(F)F)cc2)[C@H](C)CN([C@H](C)CO)C3=O)cc1	none
COc1ccc(C(NC(=O)C2C3C=CC(C3)C2C(=O)O)c2ccccc2)cc1 (stereo unspecified)	DENV2 CPE rescue inconclusive, FGF22 binding 52 (no result: E-selectin induc)
Cc1c(C(C)C)c(=O)n(-c2ccc(S(=O)(=O)NCc3ccccc3)cc2)n1C	FGF22 binding 43 (no result: E-selectin induc, F508del corr)
CCC(=O)N1[C@H](C#N)[C@H](c2ccccc2-c2cccc(C)c2)[C@@H]1CO	DENV2 CPE rescue 24
C[C@@H]1CN([C@@H](C)CO)C(=O)Cc2cc(NC(=O)CCN3CCOCC3)ccc2O[C@@H]1CN(C)C(=O)Nc1ccc(C(F)(F)F)cc1	none
COc1cc(Nc2ccn3nccc3n2)cc(OC)c1OC	DENV2 CPE rescue 22.7
O=C1NC(=Nc2cccnc2)S/C1=C/c1ccc(F)cc1	F508del corr 14 (no result: E-selectin induc, ERAP1 HTS inh)
O=C(NC[C@@H]1[C@H](c2ccccc2)[C@H](CO)N1Cc1ccccn1)C1CC1	none
O=C(CS(=O)(=O)c1ccc(Cl)cc1)N1CCN(c2ccccc2)CC1	none
CN1CCN(CCOc2ccc(-c3ccccc3)cc2)CC1	DENV2 CPE rescue 49 (no result: E-selectin induc)
C[C@@H]1CCCCO[C@H](CN(C)C(=O)Nc2ccc(F)cc2)[C@H](C)CN([C@@H](C)CO)C(=O)c2cc(NC(=O)Nc3ccc(C(F)(F)F)cc3)ccc2O1	FGF22 binding 1.3
C/C(N)=C(/C#N)C(=O)CSc1nnc(Nc2c(C)cccc2C)s1	FGF22 binding 43
CCCn1c(SCC(=O)Nc2cc(Cl)ccc2Cl)n[nH]c1=O	FGF22 binding 43.1
COC1=C(Nc2ccccc2OC)C(=O)c2ccccc2C1=O	none
